Results: ChEMBL document CHEMBL1134624, “Potent and selective ET-A antagonists. 1. Syntheses and structure-activity relationships of N-(6-(2-(aryloxy)ethoxy)-4-pyrimidinyl)sulfonamide derivatives” (J Med Chem, 2001)
pIC50: −log10 of the molar value.

How the values were obtained:
[1] = target: T1, Endothelin receptor type B (Homo sapiens, UniProt P24530); test: Ability to inhibit specific binding of [125I]- -ET-1 to human GH cells which express endothelin B receptor; type: cell-based
T1 sequence (P24530 whole entry): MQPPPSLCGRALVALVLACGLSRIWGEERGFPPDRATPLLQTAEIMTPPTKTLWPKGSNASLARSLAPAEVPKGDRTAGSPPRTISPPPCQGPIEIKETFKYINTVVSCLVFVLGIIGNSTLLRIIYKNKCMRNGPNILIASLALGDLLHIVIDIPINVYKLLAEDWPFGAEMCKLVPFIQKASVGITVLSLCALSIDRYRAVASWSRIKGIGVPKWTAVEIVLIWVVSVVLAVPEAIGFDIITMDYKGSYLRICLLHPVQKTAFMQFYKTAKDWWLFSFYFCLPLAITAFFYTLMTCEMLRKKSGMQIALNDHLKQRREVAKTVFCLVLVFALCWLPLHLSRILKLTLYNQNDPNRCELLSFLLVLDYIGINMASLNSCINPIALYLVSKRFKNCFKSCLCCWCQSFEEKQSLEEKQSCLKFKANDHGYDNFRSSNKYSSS

Endothelin-1 receptor [2] = target: T2, Endothelin-1 receptor (Rattus norvegicus, UniProt P26684); test: In vitro for specific binding of [125I]ET1 to A10 cell expressed in endothelin A receptor; type: cell-based
T2 sequence (P26684 whole entry): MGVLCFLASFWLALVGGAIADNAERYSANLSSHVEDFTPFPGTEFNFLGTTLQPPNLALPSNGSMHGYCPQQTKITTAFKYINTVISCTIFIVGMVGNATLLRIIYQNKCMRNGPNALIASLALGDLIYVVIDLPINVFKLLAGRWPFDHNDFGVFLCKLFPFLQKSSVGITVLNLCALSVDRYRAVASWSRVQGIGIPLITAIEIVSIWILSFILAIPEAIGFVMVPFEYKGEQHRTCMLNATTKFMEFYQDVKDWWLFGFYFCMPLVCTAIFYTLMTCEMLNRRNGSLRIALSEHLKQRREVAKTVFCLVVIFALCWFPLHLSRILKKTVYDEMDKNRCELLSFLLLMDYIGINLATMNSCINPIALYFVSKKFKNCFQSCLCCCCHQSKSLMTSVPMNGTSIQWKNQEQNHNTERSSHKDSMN

Endothelin-1 receptor [3] = target: T3, Endothelin-1 receptor (Sus scrofa, UniProt Q29010); test: In vitro inhibition of [125I]ET1 binding to Endothelin A receptor in porcine aortic membrane from endothelial cells; type: cell membranes; settings: in the assay text read “with endothelium removed” for “from endothelial cells”
T3 sequence (Q29010 whole entry): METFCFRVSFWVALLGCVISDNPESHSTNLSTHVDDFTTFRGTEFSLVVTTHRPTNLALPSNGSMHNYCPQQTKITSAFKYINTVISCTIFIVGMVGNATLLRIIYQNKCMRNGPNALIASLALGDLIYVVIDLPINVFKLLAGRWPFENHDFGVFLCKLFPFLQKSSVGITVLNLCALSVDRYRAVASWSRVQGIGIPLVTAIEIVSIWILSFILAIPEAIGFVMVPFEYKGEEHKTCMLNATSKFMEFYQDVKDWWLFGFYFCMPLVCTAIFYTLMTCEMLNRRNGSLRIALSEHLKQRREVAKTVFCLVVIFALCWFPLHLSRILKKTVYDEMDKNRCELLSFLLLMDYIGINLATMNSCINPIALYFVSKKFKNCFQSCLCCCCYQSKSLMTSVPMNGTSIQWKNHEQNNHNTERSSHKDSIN
In short: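 Endothelium-free porcine aorta homogenized in 10 mM MOPS (pH 7.4) with 20% sucrose. Membranes spun 1000g 15 min, then supernatant 90000g 45 min, and resuspended in 5 mM HEPES-Tris. Incubated with 20 pM final 125I-ET-1 and graded compound concentrations in 50 mM Tris-HCl pH 7.4, 0.1% BSA, protease inhibitors, EDTA, 2 h at 25 °C. Filtered, washed, gamma-counted.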

pIC50 [1]	pIC50 (Endothelin-1 receptor [2])	pIC50 (Endothelin-1 receptor [3])	SMILES
5.96	6.64	6.80	COc1cccc(Oc2c(NS(=O)(=O)c3ccc(C(C)(C)C)cc3)ncnc2OCCO)c1
	8.85	8.12	COc1ccccc1Oc1c(NS(=O)(=O)c2ccc(C(C)(C)C)cc2)nc(-c2ncccn2)nc1OCCO [BOSENTAN SODIUM]
